From publication PMC9048702 (RSC Advances, 2020)
Where “and” joins values, the source holds several entries; their conditions need not be identical. Equal entries are not always repeated. Where two headings read alike, the source gives them in different places. Marks after values point to notes of the source that are not given here.

Experiments:
MCF7 cells = assay: MTT anti-proliferative assay, MCF7; format: cell-based, human; settings: MCF7, 48 h, read-out: IC50 MCF7
How it was run: (§1)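 HepG2 (passage 11), MCF7 (passage 13) and normal WI-38 fibroblasts were seeded at […]. Cells were exposed to test compound at 0.5, 1, 10, 20, 50 and 100 μM for 48 h, then incubated with MTT for 4 h. Formazan was dissolved in DMSO and read at 570 nm. Untreated and doxorubicin-treated cells were included. IC50 came from dose–response curves, mean ± SEM of two independent experiments.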

HepG2 cells = assay: MTT anti-proliferative assay, HepG2; format: cell-based, human; settings: HepG2, 48 h, read-out: IC50 HepG2
How it was run: as §1

WI-38 cells = assay: MTT assay, normal fibroblasts WI-38; format: cell-based; settings: read-out: IC50 WI-38, WI-38 normal fibroblasts, 48 h, mean ± SEM
caspase 3 = assay: qRT-PCR expression of caspase 3 in HepG2; format: cell-based, human; settings: HepG2, 8 h incubation at IC50 concentration, mean ± SEM
[1] = tested on: topoisomerase II (Topo II); assay: Topo II concentration in HepG2 cells, sandwich ELISA; format: cell-based, human; settings: HepG2, IC50 concentration, 8 hours
txnrd1 = assay: qRT-PCR expression of txnrd1 in HepG2; format: cell-based, human; settings: for Fold induction from untreated cells Txnrd1: HepG2, 8 h incubation at IC50 concentration, mean ± SEM; for down-regulation (inhibition) of txnrd1 expression: HepG2, 8 h
[2] = tested on: HepG2, MCF7 and WI-38 cells; assay: MTT anti-proliferative assay, cell lines summarised together in text; format: cell-based; settings: Homo sapiens
How it was run: as §1

p53 = assay: qRT-PCR expression of p53 in HepG2; format: cell-based, human; settings: HepG2, 8 h incubation at IC50 concentration, mean ± SEM
cdk1 = assay: qRT-PCR expression of cdk1 in HepG2; format: cell-based, human; settings: for inhibition in cdk1 expression: HepG2, 8 h
[3] = tested on: p38 mitogen-activated protein kinase (MAPK); assay: MAPK concentration in HepG2 cells, sandwich ELISA; format: cell-based, human; settings: HepG2, IC50 concentration, 8 hours
cleaved caspase 3 = assay: Active cleaved caspase 3 activity in HepG2, colorimetric kit; format: cell-based, human; settings: HepG2, IC50 concentration, 12 h
[4] = read-out: IC50 against cancer cell lines

## CC(=O)c1ccc(NC(=O)CSc2nnc(-c3n[nH]c(=O)c4ccccc34)o2)cc1 [Compound 4a, N-(4-Acetylphenyl)-2-((5-(4-oxo-3,4-dihydrophthalazin-1-yl)-1,3,4-oxadiazol-2-yl)thio)acetamide]
MCF7 cells; Homo sapiens
  IC50: 76.2 ± 4.7 µM
HepG2 cells; Homo sapiens
  IC50: 72.6 ± 4.8 µM

## O=c1c2ccccc2c(-c2nnc(SCNc3ccccc3Cl)o2)nn1CNc1ccccc1Cl [Compound 7c, 2-(((2-Chlorophenyl)amino)methyl)-4-(5-((((2-chlorophenyl)amino)methyl)thio)-1,3,4-oxadiazol-2-yl)phthalazin-1(2H)-one]
MCF7 cells; Homo sapiens
  IC50: 15.4 ± 1.2 µM
WI-38 cells
  IC50: 23.2 ± 1.2 µM
HepG2 cells; Homo sapiens
  IC50: 17.2 ± 1.9 µM

## O=c1[nH]nc(-c2nnc(SCNC3CCCCC3)o2)c2ccccc12 [Compound 7g, 4-(5-(((Cyclohexylamino)methyl)thio)-1,3,4-oxadiazol-2-yl)phthalazin-1(2H)-one]
MCF7 cells; Homo sapiens
  IC50: 45.5 ± 3.8 µM
HepG2 cells; Homo sapiens
  IC50: 42.9 ± 3.7 µM

## COc1ccc(NCSc2nnc(-c3nn(CNc4ccc(OC)cc4)c(=O)c4ccccc34)o2)cc1 [Compound 7d, 2-(((4-Methoxyphenyl)amino)methyl)-4-(5-((((4-methoxyphenyl)amino)methyl)thio)-1,3,4-oxadiazol-2-yl)phthalazin-1(2H)-one]
Caspase 3
  Fold induction from untreated cells Caspase 3: 2 fold and 1.96 ± 0.09 ^a fold
[1]
  decrease in Topo II concentration: 31%
txnrd1
  Fold induction from untreated cells Txnrd1: 1.02 ± 0.16 fold
MCF7 cells; Homo sapiens
  IC50: 5.5 ± 0.4 µM
[2]; [4]
  IC50: 5.5 to 15 µM
HepG2 cells; Homo sapiens
  IC50: 6.3 ± 0.7 µM
p53
  Fold induction from untreated cells p53: 2 fold and 2.16 ± 0.12 ^a fold

## NS(=O)(=O)c1ccc(NC(=O)CSc2nnc(-c3n[nH]c(=O)c4ccccc34)o2)cc1 [Compound 4b, 2-((5-(4-Oxo-3,4-dihydrophthalazin-1-yl)-1,3,4-oxadiazol-2-yl)thio)-N-(4-sulfamoylphenyl)acetamide]
MCF7 cells; Homo sapiens
  IC50: > 100 µM
HepG2 cells; Homo sapiens
  IC50: 83.9 ± 5.2 µM

## O=C(CSc1nnc(-c2n[nH]c(=O)c3ccccc23)o1)c1ccccc1 [Compound 2c, 4-(5-((2-Oxo-2-phenylethyl)thio)-1,3,4-oxadiazol-2-yl)phthalazin-1(2H)-one]
MCF7 cells; Homo sapiens
  IC50: 57.3 ± 4.2 µM
HepG2 cells; Homo sapiens
  IC50: 66.1 ± 4.5 µM

## O=c1c2ccccc2c(-c2nnc(SCNc3ccc([N+](=O)[O-])cc3)o2)nn1CNc1ccc([N+](=O)[O-])cc1 [Compound 7e, 2-(((4-Nitrophenyl)amino)methyl)-4-(5-((((4-nitrophenyl)amino)methyl)thio)-1,3,4-oxadiazol-2-yl)phthalazin-1(2H)-one]
Caspase 3
  Fold induction from untreated cells Caspase 3: 2 fold and 2.22 ± 0.14 ^a fold
txnrd1
  Fold induction from untreated cells Txnrd1: 1.11 ± 0.10 fold
MCF7 cells; Homo sapiens
  IC50: 8.4 ± 0.9 µM
[2]; [4]
  IC50: 5.5 to 15 µM
WI-38 cells
  IC50: 21.6 ± 1.8 µM
HepG2 cells; Homo sapiens
  IC50: 7 ± 1.5 µM
p53
  Fold induction from untreated cells p53: 2 fold and 2.02 ± 0.08 ^a fold

## Cc1ccc(NCSc2nnc(-c3nn(CNc4ccc(C)cc4)c(=O)c4ccccc34)o2)cc1 [Compound 7a, 2-((p-Tolylamino)methyl)-4-(5-(((p-tolylamino)methyl)thio)-1,3,4-oxadiazol-2-yl)phthalazin-1(2H)-one]
MCF7 cells; Homo sapiens
  IC50: 26.2 ± 2.5 µM
HepG2 cells; Homo sapiens
  IC50: 23.5 ± 2.8 µM

## COc1cccc2c1C(=O)c1c(O)c3c(c(O)c1C2=O)C[C@@](O)(C(=O)CO)C[C@@H]3O[C@H]1C[C@H](N)[C@H](O)[C@H](C)O1 [DOX, Doxorubicin, reference compound]
cdk1
  inhibition in cdk1 expression: ~75%
[1]
  decrease in Topo II concentration: 87%
txnrd1
  down-regulation (inhibition) of txnrd1 expression: 56%
MCF7 cells; Homo sapiens
  IC50: 4.2 ± 0.2 µM
[2]; read-out: IC50 against all cells investigated
  IC50: 4 to 7 µM
[3]
  reduction in MAPK concentration compared to untreated cells: 85%
HepG2 cells; Homo sapiens
  IC50: 4.5 ± 0.3 µM

## O=C(CSc1nnc(-c2n[nH]c(=O)c3ccccc23)o1)Nc1ccc(Cl)cc1 [Compound 4d, N-(4-Chlorophenyl)-2-((5-(4-oxo-3,4-dihydrophthalazin-1-yl)-1,3,4-oxadiazol-2-yl)thio)acetamide]
MCF7 cells; Homo sapiens
  IC50: 49.5 ± 3.9 µM
HepG2 cells; Homo sapiens
  IC50: 53.9 ± 3.8 µM

## CCSc1nnc(-c2n[nH]c(=O)c3ccccc23)o1 [Compound 2a, 4-(5-(Ethylthio)-1,3,4-oxadiazol-2-yl)phthalazin-1(2H)-one]
MCF7 cells; Homo sapiens
  IC50: 55.8 ± 4 µM
HepG2 cells; Homo sapiens
  IC50: 61.3 ± 4.2 µM

## O=C(CSc1nnc(-c2n[nH]c(=O)c3ccccc23)o1)c1cccc([N+](=O)[O-])c1 [Compound 2d, 4-(5-((2-(3-Nitrophenyl)-2-oxoethyl)thio)-1,3,4-oxadiazol-2-yl)phthalazin-1(2H)-one]
MCF7 cells; Homo sapiens
  IC50: > 100 µM
HepG2 cells; Homo sapiens
  IC50: > 100 µM

## O=c1c2ccccc2c(-c2nnc(SCNc3cccnc3)o2)nn1CNc1cccnc1 [Compound 7f, 2-((Pyridin-3-ylamino)methyl)-4-(5-(((pyridin-3-ylamino)methyl)thio)-1,3,4-oxadiazol-2-yl)phthalazin-1(2H)-one]
MCF7 cells; Homo sapiens
  IC50: 20.8 ± 1.9 µM
HepG2 cells; Homo sapiens
  IC50: 21.8 ± 2.3 µM

## O=c1[nH]nc(-c2nnc(SCc3ccccc3)o2)c2ccccc12 [Compound 2b, 4-(5-(Benzylthio)-1,3,4-oxadiazol-2-yl)phthalazin-1(2H)-one]
MCF7 cells; Homo sapiens
  IC50: 68.2 ± 4.4 µM
HepG2 cells; Homo sapiens
  IC50: 58.9 ± 4 µM

## O=c1c2ccccc2c(-c2nnc(SCNc3ccc(Cl)cc3)o2)nn1CNc1ccc(Cl)cc1 [Compound 7b, 2-(((4-Chlorophenyl)amino)methyl)-4-(5-((((4-chlorophenyl)amino)methyl)thio)-1,3,4-oxadiazol-2-yl)phthalazin-1(2H)-one]
MCF7 cells; Homo sapiens
  IC50: 31.3 ± 2.8 µM
HepG2 cells; Homo sapiens
  IC50: 33.3 ± 3.4 µM

## Cc1ccc(NC(=O)CSc2nnc(-c3n[nH]c(=O)c4ccccc34)o2)cc1 [Compound 4c, 2-((5-(4-Oxo-3,4-dihydrophthalazin-1-yl)-1,3,4-oxadiazol-2-yl)thio)-N-(p-tolyl)acetamide]
MCF7 cells; Homo sapiens
  IC50: 36.3 ± 3.2 µM
HepG2 cells; Homo sapiens
  IC50: 28.1 ± 2.9 µM

## S-(5-(4-Oxo-3,4-dihydrophthalazin-1-yl)-1,3,4-oxadiazol-2-yl)2-(2-isonicotinoylhydrazinyl)ethanethioate [Compound 3]
MCF7 cells; MTT, mean ± SEM
  IC50: 40 ± 3.6 µM
WI-38 cells
  IC50: 44.6 ± 4.2 µM
HepG2 cells; MTT, mean ± SEM
  IC50: 38.4 ± 3.5 µM

## O=c1[nH]nc(-c2nnc(S)o2)c2ccccc12 [Compound 1, 4-(5-mercapto-1,3,4-oxadiazol-2-yl)phthalazin-1(2H)-one]
Caspase 3
  Fold induction from untreated cells Caspase 3: 3.10 ± 0.21 ^a fold
cdk1
  inhibition in cdk1 expression: ~78%
cdk1; HepG2, 8 h incubation at IC50 concentration, mean ± SEM
  Fold induction from untreated cells Cdk1: 0.22 ± 0.03 ^a fold
[1]
  decrease in Topo II concentration: 84%
txnrd1
  down-regulation (inhibition) of txnrd1 expression: 33%
  Fold induction from untreated cells Txnrd1: 0.67 ± 0.03 fold
Cleaved caspase 3
  elevation in activity of active cleaved caspase 3 compared to untreated cells: ~7 fold
MCF7 cells; Homo sapiens
  IC50: 4.9 ± 0.8 µM
[3]
  reduction in MAPK concentration compared to untreated cells: 84%
HepG2 cells; Homo sapiens
  IC50: 4.5 ± 1.1 µM
p53
  Fold induction from untreated cells p53: 3.83 ± 0.11 ^a fold
